# Test results as given in ChEMBL document CHEMBL1135803, “Design, synthesis, and preliminary pharmacological evaluation of N-acyl-3-aminoglutarimides as broad-spectrum chemokine inhibitors in vitro and anti-inflammatory agents in vivo” (2002).
# Activity calls are given as the source filed them. No cut-off for these calls is given here. Peptide text beside a SMILES is read from it.
# Tested on: THP-1
# Test: Effective dose against monocyte chemoattractant protein-1(MCP-1) induced leukocyte migration of THP-1 cells
# Type: functional
# Settings: Homo sapiens, read-out: ED50 (the source's name)
# Outline: (§1)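 Trans-well microtiter migration of human myelomonocytic THP-1 cells toward 25 ng/mL MCP-1 in Gey's balanced salt solution with 1 mg/mL endotoxin-free BSA, no fetal calf serum, 2 h at 37 °C. Compound is in both compartments, DMSO 1% final, tested up to 100 μM. Migrated cells are counted by MTT as % of vehicle-only migration. ED50 is the concentration giving 50% reduction; triplicate determinations.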
row,EC50,Compound
1,> 100 µM,NC(=O)CC[C@H](NC(=O)c1ccccc1)C(=O)NCc1ccccc1
2,> 100 µM,CC(C)[C@H](NC(=O)[C@@H](N)Cc1c[nH]c2ccccc12)C(=O)N[C@@H](CC(N)=O)C(=O)O (H-Trp-Val-Asn-OH)
3,40 µM,C=CCCCCCCCCC(=O)N[C@@H](CCC(N)=O)C(=O)NCc1ccccc1
4,> 100 µM,CC(C)(C)OC(=O)N[C@@H](CCC(N)=O)C(=O)NCc1ccccc1
5,0.033 µM,CCCCC(=O)N[C@H]1CCC(=O)NC1=O
6,12 µM,NCCCC[C@H](NC(=O)[C@H](CCC(N)=O)NC(=O)[C@@H](N)CCCCN)C(=O)O
7,> 100 µM,NC(=O)CC[C@H](NC(=O)c1ccccc1)C(N)=O
8,0.033 µM,C=CCCCCCCCCC(=O)N[C@H]1CCC(=O)N(C)C1=O
9,> 100 µM,O=C1CC[C@H](NC(=O)c2ccccc2)C(=O)N1
10,0.01 µM,CCCCCCCCCCC(=O)N[C@H]1CCC(=O)NC1=O
11,6 µM,CC(C)[C@H](NC(=O)[C@H](Cc1c[nH]c2ccccc12)NC(=O)[C@H](CCCCN)NC(=O)[C@H](CCC(N)=O)NC(=O)[C@@H](N)CCCCN)C(=O)N[C@@H](CCC(N)=O)C(=O)O (H-KQKWVQ-OH)
12,0.01 µM,CCCCCCCCC(=O)N[C@H]1CCC(=O)NC1=O
13,8 µM,CC(C)[C@H](NC(=O)[C@H](Cc1c[nH]c2ccccc12)NC(=O)[C@H](CCCCN)NC(=O)[C@H](CCC(N)=O)NC(=O)[C@H](CCCCN)NC(=O)[C@@H]1CCCN1C(=O)[C@H](CC(=O)O)NC(=O)[C@H](C)NC(=O)[C@@H](N)CS)C(=O)N[C@@H](CCC(N)=O)C(=O)O (H-CADPKQKWVQ-OH)
14,0.066 µM,O=C(O)CCCCCCCCC(=O)N[C@H]1CCC(=O)NC1=O
15,15 µM,C=CCCCCCCCCC(=O)N[C@@H](CCC(N)=O)C(N)=O
16,45 µM,CC(C)(C)OC(=O)N[C@@H](CCC(N)=O)C(N)=O
17,0.66 µM,CCCC(CCC)C(=O)N[C@H]1CCC(=O)NC1=O
18,> 100 µM,CC(C)[C@H](N)C(=O)N[C@H](C(=O)N[C@@H](CCC(N)=O)C(=O)O)C(C)C (H-Val-Val-Gln-OH)
19,50 µM,CC[C@H](C)[C@H](NC(=O)[C@@H](N)CCC(=O)O)C(=O)N[C@@H](CS)C(=O)N[C@@H](C)C(=O)N[C@@H](CC(=O)O)C(=O)N1CCC[C@H]1C(=O)O (H-EICADP-OH)
20,0.02 µM,CCCCCCC(=O)N[C@H]1CCC(=O)NC1=O
21,8 µM,CC[C@H](C)[C@H](NC(=O)[C@@H](N)CCC(=O)O)C(=O)N[C@@H](CS)C(=O)N[C@@H](C)C(=O)N[C@@H](CC(=O)O)C(=O)N1CCC[C@H]1C(=O)N[C@@H](CCCCN)C(=O)N[C@@H](CCC(N)=O)C(=O)N[C@@H](CCCCN)C(=O)N[C@@H](Cc1c[nH]c2ccccc12)C(=O)N[C@H](C(=O)N[C@@H](CCC(N)=O)C(=O)O)C(C)C (H-EICADPKQKWVQ-OH)
22,> 100 µM,NC(=O)CC[C@H](NC(=O)c1ccccc1)C(=O)O
23,0.1 µM,C=CCCCCCCCCC(=O)N[C@H]1CCCNC1=O

row,Compound,EC50
1,CC(C)[C@H](NC(=O)[C@@H](N)Cc1ccc(O)cc1)C(=O)N[C@@H](CCC(N)=O)C(=O)O (H-Tyr-Val-Gln-OH),25 µM

# Tested on: THP-1
# Test: Effective dose against monocyte chemoattractant protein-1(MCP-1) induced leukocyte migration of THP-1 cells at 100 uM conc.; Inactive
# Type: functional, cell-based
# Settings: Homo sapiens
# Outline: as §1
row,Compound,NA
1,CC(C)[C@H](NC(=O)[C@H](CCC(N)=O)NC(=O)[C@@H](N)Cc1c[nH]c2ccccc12)C(=O)O (H-Trp-Gln-Val-OH),inactive
2,CC(C)[C@H](N)C(=O)N[C@@H](Cc1c[nH]c2ccccc12)C(=O)N[C@@H](CCC(N)=O)C(=O)O (H-Val-Trp-Gln-OH),inactive
3,CC(C)[C@H](NC(=O)[C@@H](N)Cc1c[nH]c2ccccc12)C(=O)NCC(=O)O (H-Trp-Val-Gly-OH),inactive
4,CC(C)[C@H](NC(=O)CN)C(=O)N[C@@H](CCC(N)=O)C(=O)O (H-Gly-Val-Gln-OH),inactive
5,CC(C)[C@H](NC(=O)[C@@H](N)Cc1c[nH]c2ccccc12)C(=O)N[C@@H](CCCN=C(N)N)C(=O)O (H-Trp-Val-Arg-OH),inactive
